Here are results for 28 molecules from ChEMBL document CHEMBL3045825, “Synthesis, fungicidal activity, and structure-activity relationship of 2-oxo- and 2-hydroxycycloalkylsulfonamides” (J Agric Food Chem, 2010).

As a reminder, the EC50 is the concentration giving half of the maximal effect. The EC80 is the concentration at which the effect reaches the 80% level.

Values after ≈ are worked out from the molar mass of the structure shown. Some results are limits rather than exact numbers.

For assay [1], the system named is Botrytis cinerea. The assay is described as follows: Fungicidal activity against Botryotinia fuckeliana assessed as inhibition of mycelial growth. Type of assay: functional, organism-based.
In assay [2] the test system is Botrytis cinerea. The assay is described as follows: Fungicidal activity against Botryotinia fuckeliana grown on compound pre-treated cucumber leaves assessed as control efficiency against gray mold disease on leaves at 31.25 ug/mL. Type of assay: functional. Put shortly: (§1)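 Cucumber leaves sprayed with formulation diluted in water (500, 125, 31.25 μg/mL), air-dried, then upper surface inoculated with 6 mm plugs of B. cinerea Pers. maintained on PDA. Disease spot diameter measured; control efficiency from inhibition-rate equation. Procedure repeated 3 times, 9 replicates; procymidone and pyrimethanil (95%) positive controls.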

In assay [3] the test system is Botrytis cinerea. The assay is described as follows: Fungicidal activity against Botryotinia fuckeliana grown on compound pre-treated cucumber leaves assessed as control efficiency against gray mold disease on leaves at 125 ug/mL. Type of assay: functional. In a few lines:
as §1

In assay [4] the test system is Botrytis cinerea. The assay is described as follows: Fungicidal activity against Botryotinia fuckeliana grown on compound pre-treated cucumber leaves assessed as control efficiency against gray mold disease on leaves at 500 ug/mL. Type of assay: functional. Put shortly: as §1
The test system of assay [5] is Botrytis cinerea. The assay is described as follows: Fungicidal activity against Botryotinia fuckeliana assessed as inhibition spore germination. Type of assay: functional, organism-based. In a few lines:
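Conidial germination on microscope slides: B. cinerea conidia about 2×10⁵ spores/mL in 0.05% Tween 80; acetone stock (5000 μg/mL) diluted in suspension to final 200, 50, 12.5, 3.12, 0.78 μg/mL. 30 μL on concave slide, humid chamber 23 °C, 100% RH, 8 h; germinated conidia counted in five fields. Three replicates; procymidone positive control.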

Assay [6] concerns Botrytis cinerea. The assay is described as follows: Potency index, ratio of EC80 for procymidone to EC80 for test compound against Botryotinia fuckeliana assessed as inhibition of mycelial growth. Type of assay: functional.

Take `O=S(=O)(Nc1ccccc1)C1CCCCC1O` (configuration not stated): in the assay with Botrytis cinerea [1], the 50% effective concentration (EC50) came out at 22.9 µg/mL (≈ 89.7 µM) and the concentration for an effect of 80% (EC80) turned out to be 443 µg/mL (≈ 1740 µM).

Take `Cc1ccc(NS(=O)(=O)C2CCCCC2O)cc1` (configuration not stated): in the assay with Botrytis cinerea [1], the EC50 came to 18 µg/mL (≈ 66.9 µM) and the 80% effect concentration (EC80) is 65.4 µg/mL (≈ 243 µM).

In the case of `Cc1ccc(NS(=O)(=O)C2CCCCC2O)c(C)c1` (configuration not stated), in the assay with Botrytis cinerea [1], the EC50 turned out to be 21.5 µg/mL (≈ 75.8 µM) and the EC80 was determined as 332 µg/mL (≈ 1170 µM).

In the case of `CCc1cccc(C)c1NS(=O)(=O)C1CCCCC1O` (configuration not stated), in the assay on Botrytis cinerea [1], the EC50 was determined as 105 µg/mL (≈ 352 µM) and the EC80 is greater than 10000 µg/mL.

For the molecule `COc1ccc(OC)c(NS(=O)(=O)C2CCCCC2O)c1` (configuration not stated), in the assay on Botrytis cinerea [1], the EC50 was found to be 22.3 µg/mL (≈ 70.7 µM) and the concentration for an effect of 80% (EC80) amounted to 181 µg/mL (≈ 575 µM).

Regarding `Cc1cc(F)ccc1NS(=O)(=O)C1CCCCC1O` (configuration not stated), in the assay on Botrytis cinerea [1], the EC50 was 34.1 µg/mL (≈ 119 µM) and the EC80 stood at 310 µg/mL (≈ 1080 µM).

In the case of `O=S(=O)(Nc1ccccc1F)C1CCCCC1O` (configuration not stated), in the assay on Botrytis cinerea [1], the EC50 is 24 µg/mL (≈ 87.8 µM) and the EC80 is 84.2 µg/mL (≈ 308 µM).

In the case of `O=S(=O)(Nc1ccccc1Cl)C1CCCCC1O` (configuration not stated), in the assay with Botrytis cinerea [1], the 50% effective concentration (EC50) was determined as 75.6 µg/mL (≈ 261 µM) and the concentration for an effect of 80% (EC80) is greater than 10000 µg/mL.

Consider `O=S(=O)(Nc1ccccc1Br)C1CCCCC1O` (configuration not stated), for which, in the assay with Botrytis cinerea [1], the 50% effective concentration (EC50) was found to be 11 µg/mL (≈ 32.9 µM) and the EC80 came out at 250 µg/mL (≈ 749 µM).

Regarding `O=S(=O)(Nc1ccc(Cl)cc1)C1CCCCC1O` (configuration not stated), in the assay with Botrytis cinerea [1], the EC50 was found to be 7.38 µg/mL (≈ 25.5 µM) and the EC80 turned out to be 86.5 µg/mL (≈ 298 µM).

On to `O=S(=O)(Nc1ccc(Br)cc1)C1CCCCC1O` (configuration not stated), for which, in the assay with Botrytis cinerea [1], the EC50 was 7.07 µg/mL (≈ 21.2 µM) and the EC80 is 21.4 µg/mL (≈ 64 µM).

As for `O=S(=O)(Nc1ccc(C(F)(F)F)cc1)C1CCCCC1O` (configuration not stated), in the assay with Botrytis cinerea [1], the EC50 stood at 8.79 µg/mL (≈ 27.2 µM) and the concentration for an effect of 80% (EC80) turned out to be 65.9 µg/mL (≈ 204 µM).

As to `O=S(=O)(Nc1ccc(Cl)cc1Cl)C1CCCCC1O` (configuration not stated), in the assay on Botrytis cinerea [1], the EC50 was determined as 53.2 µg/mL (≈ 164 µM) and the EC80 is 518 µg/mL (≈ 1600 µM).

Consider `O=S(=O)(Nc1ccc(Cl)c(Cl)c1)C1CCCCC1O` (configuration not stated), for which, in the assay with Botrytis cinerea [1], the half-maximal effective concentration (EC50) turned out to be 7.8 µg/mL (≈ 24.1 µM) and the EC80 turned out to be 25.5 µg/mL (≈ 78.6 µM).

As for `O=S(=O)(Nc1cc(C(F)(F)F)ccc1C(F)(F)F)C1CCCCC1O` (configuration not stated), in the assay on Botrytis cinerea [1], the concentration giving a half-maximal response (EC50) amounted to 2.53 µg/mL (≈ 6.47 µM) and the EC80 was found to be 16 µg/mL (≈ 40.9 µM).

With `O=S(=O)(Nc1cc(C(F)(F)F)cc(C(F)(F)F)c1)C1CCCCC1O` (configuration not stated), in the assay with Botrytis cinerea [1], the concentration giving a half-maximal response (EC50) worked out at 4.44 µg/mL (≈ 11.3 µM) and the EC80 worked out at 14.6 µg/mL (≈ 37.4 µM).

In the case of `O=S(=O)(Nc1ccc(Cl)cc1C(F)(F)F)C1CCCC1O` (configuration not stated), the values for the EC50 in the assay with Botrytis cinerea [1] and in the assay with Botrytis cinerea [5] were 36.4 µg/mL (≈ 106 µM) and 5.29 µg/mL (≈ 15.4 µM), respectively. The 80% effect concentration (EC80) with Botrytis cinerea [1] worked out at 64.4 µg/mL (≈ 187 µM); in the assay on Botrytis cinerea [5], 43 µg/mL (≈ 125 µM). For the same molecule, the Efficacy with Botrytis cinerea [2] was determined as 62.44%; with Botrytis cinerea [3], 68.9%; in the assay on Botrytis cinerea [4], 81.12%.

For the molecule `O=S(=O)(Nc1ccc(Cl)cc1C(F)(F)F)C1CCCCC1O` (configuration not stated), the half-maximal effective concentration (EC50) came out at 3.37 µg/mL (≈ 9.42 µM) in the assay with Botrytis cinerea [1] and 40.1 µg/mL (≈ 112 µM) with Botrytis cinerea [5]. Also, the 80% effect concentration (EC80) with Botrytis cinerea [1] was 14.3 µg/mL (≈ 39.9 µM); in the assay on Botrytis cinerea [5] it was 260 µg/mL (≈ 727 µM). Moreover, the Efficacy was 53.05% with Botrytis cinerea [2], 72.42% with Botrytis cinerea [3] and 93.54% in the assay on Botrytis cinerea [4].

`O=S(=O)(Nc1ccc(Cl)cc1C(F)(F)F)C1CCCCCC1O` (configuration not stated): the EC50 came out at 0.85 µg/mL (≈ 2.29 µM) in the assay on Botrytis cinerea [1] and 77 µg/mL (≈ 207 µM) with Botrytis cinerea [5]. Besides, the EC80 in the assay with Botrytis cinerea [1] was 5.27 µg/mL (≈ 14.2 µM); in the assay on Botrytis cinerea [5], greater than 1000 µg/mL. For the same molecule, the Efficacy is on record as 74.77% in the assay on Botrytis cinerea [2], 92.67% in the assay with Botrytis cinerea [3] and 95.01% with Botrytis cinerea [4].

In the case of `O=S(=O)(Nc1ccc(Cl)cc1C(F)(F)F)C1CCCCCCC1O` (configuration not stated), the concentration giving a half-maximal response (EC50) in the assay with Botrytis cinerea [1] turned out to be 1.09 µg/mL (≈ 2.83 µM); with Botrytis cinerea [5], 23.6 µg/mL (≈ 61.2 µM). The concentration for an effect of 80% (EC80) in the assay with Botrytis cinerea [1] was found to be 2.5 µg/mL (≈ 6.48 µM); in the assay with Botrytis cinerea [5] it was 693 µg/mL (≈ 1800 µM). In addition, the Efficacy is listed as 91.49% with Botrytis cinerea [2], 93.55% in the assay on Botrytis cinerea [3] and 94.42% in the assay on Botrytis cinerea [4]. Moreover, the Ratio with Botrytis cinerea [6] came out at 1.18.

With `O=S(=O)(Nc1ccc(Cl)cc1C(F)(F)F)C1CCCCCCCCCCC1O` (configuration not stated), the results for the EC50 in the assay on Botrytis cinerea [1] and with Botrytis cinerea [5] were 5.72 µg/mL (≈ 12.9 µM) and 420 µg/mL (≈ 950 µM), respectively. Further, the 80% effect concentration (EC80) in the assay on Botrytis cinerea [1] was 49.4 µg/mL (≈ 112 µM); in the assay with Botrytis cinerea [5], greater than 1000 µg/mL. The Efficacy is 8.45% with Botrytis cinerea [2], 15.49% in the assay on Botrytis cinerea [3] and 26.06% in the assay with Botrytis cinerea [4].

`O=C1CCCC1S(=O)(=O)Nc1ccc(Cl)cc1C(F)(F)F` (configuration not stated): the EC50 is 2.5 µg/mL (≈ 7.32 µM) with Botrytis cinerea [1] and 4.21 µg/mL (≈ 12.3 µM) with Botrytis cinerea [5]. The EC80 with Botrytis cinerea [1] stood at 15.1 µg/mL (≈ 44.1 µM); in the assay with Botrytis cinerea [5], 227 µg/mL (≈ 663 µM). For the same molecule, the Efficacy with Botrytis cinerea [2] is recorded as 60.68%; in the assay with Botrytis cinerea [3] it was 72.42%; with Botrytis cinerea [4] it was 74.77%.

Turning to `O=C1CCCCCC1S(=O)(=O)Nc1ccc(Cl)cc1C(F)(F)F` (configuration not stated), the values for the EC50 with Botrytis cinerea [1] and with Botrytis cinerea [5] were 0.8 µg/mL (≈ 2.16 µM) and 18.1 µg/mL (≈ 48.9 µM), respectively. In addition, the EC80 in the assay on Botrytis cinerea [1] was determined as 3.7 µg/mL (≈ 10 µM); with Botrytis cinerea [5], 388 µg/mL (≈ 1050 µM). Further, the figures for the Efficacy with Botrytis cinerea [2], in the assay with Botrytis cinerea [3] and in the assay with Botrytis cinerea [4] were 11.97%, 21.95% and 49.53%, respectively.

With `O=C1CCCCCCC1S(=O)(=O)Nc1ccc(Cl)cc1C(F)(F)F` (configuration not stated), the EC50 in the assay with Botrytis cinerea [1] was 1.22 µg/mL (≈ 3.18 µM); with Botrytis cinerea [5] it was 19 µg/mL (≈ 49.4 µM). Further, the EC80 with Botrytis cinerea [1] turned out to be 2.88 µg/mL (≈ 7.5 µM); with Botrytis cinerea [5], 549 µg/mL (≈ 1430 µM). The results for the Efficacy in the assay with Botrytis cinerea [2], in the assay with Botrytis cinerea [3] and in the assay on Botrytis cinerea [4] were 64.79%, 67.14% and 67.72%, respectively. The Ratio in the assay with Botrytis cinerea [6] is listed as 1.03.

`O=C1CCCCCCCCCCC1S(=O)(=O)Nc1ccc(Cl)cc1C(F)(F)F` (configuration not stated): the values for the EC50 in the assay with Botrytis cinerea [1] and in the assay with Botrytis cinerea [5] were 1.94 µg/mL (≈ 4.41 µM) and 3.24 µg/mL (≈ 7.36 µM), respectively. For the same molecule, the concentration for an effect of 80% (EC80) in the assay on Botrytis cinerea [1] stood at 39.8 µg/mL (≈ 90.5 µM); in the assay on Botrytis cinerea [5], 115 µg/mL (≈ 260 µM). Also, the figures for the Efficacy in the assay on Botrytis cinerea [2], in the assay on Botrytis cinerea [3] and in the assay on Botrytis cinerea [4] were 82.98%, 95.6% and 97.07%, respectively.

Take `O=C1CCCCC1S(=O)(=O)Nc1ccc(Cl)cc1C(F)(F)F` (configuration not stated): the concentration for a half-maximal effect (EC50) worked out at 2.16 µg/mL (≈ 6.07 µM) in the assay with Botrytis cinerea [1] and 4.21 µg/mL (≈ 11.8 µM) with Botrytis cinerea [5]. The figures for the EC80 in the assay with Botrytis cinerea [1] and in the assay on Botrytis cinerea [5] were 5.2 µg/mL (≈ 14.6 µM) and 124 µg/mL (≈ 349 µM), respectively. Also, the values for the Efficacy in the assay with Botrytis cinerea [2], with Botrytis cinerea [3] and in the assay on Botrytis cinerea [4] were 16.08%, 20.78% and 28.99%, respectively.

Turning to `CC12CC1(C)C(=O)N(c1cc(Cl)cc(Cl)c1)C2=O` (configuration not stated) [PROCYMIDONE], the EC50 in the assay with Botrytis cinerea [1] came out at 0.99 µg/mL (≈ 3.48 µM). Also, the EC80 in the assay on Botrytis cinerea [1] was 2.96 µg/mL (≈ 10.4 µM). Besides, the Efficacy in the assay with Botrytis cinerea [2] was 61.27%; with Botrytis cinerea [3], 73.59%; in the assay with Botrytis cinerea [4], 91.78%.

`Cc1cc(C)nc(Nc2ccccc2)n1` [PYRIMETHANIL]: the Efficacy amounted to 76.53% in the assay on Botrytis cinerea [2], 82.98% in the assay on Botrytis cinerea [3] and 100% with Botrytis cinerea [4].
